The values that follow come from ChEMBL document CHEMBL1145528, “Design and study of some novel ibuprofen derivatives with potential nootropic and neuroprotective properties” (Bioorg Med Chem, 2007).

In assay [1] the test system is Mus musculus. Description: Anti-inflammatory activity against of FCA-induced odema in BALB/c mouse assessed as oedema inhibition at 0.30 mmol/kg, ip. It counts as functional. The procedure, abridged: (§1)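 FCA (0.05 mL/paw) injected intradermally into right hind paw of mice, left paw as control. Compounds suspended in water with a few drops of Tween 80, given ip 15 min before FCA. After 3 h both hind paws excised and weighed. Oedema is paw weight increase, compared with control animals given only the vehicle. Means SEM, Student's t-test.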

In assay [2] the test system is Mus musculus. Put plainly: Increase of oedema in BALB/c mouse with FCA-induced inflammation at 0.30 mmol/kg, ip. It is filed as functional. The method in brief:
as §1

Assay [3] deals with T1, Acetylcholinesterase (Rattus norvegicus) (UniProt P37136).
T1 sequence (whole entry): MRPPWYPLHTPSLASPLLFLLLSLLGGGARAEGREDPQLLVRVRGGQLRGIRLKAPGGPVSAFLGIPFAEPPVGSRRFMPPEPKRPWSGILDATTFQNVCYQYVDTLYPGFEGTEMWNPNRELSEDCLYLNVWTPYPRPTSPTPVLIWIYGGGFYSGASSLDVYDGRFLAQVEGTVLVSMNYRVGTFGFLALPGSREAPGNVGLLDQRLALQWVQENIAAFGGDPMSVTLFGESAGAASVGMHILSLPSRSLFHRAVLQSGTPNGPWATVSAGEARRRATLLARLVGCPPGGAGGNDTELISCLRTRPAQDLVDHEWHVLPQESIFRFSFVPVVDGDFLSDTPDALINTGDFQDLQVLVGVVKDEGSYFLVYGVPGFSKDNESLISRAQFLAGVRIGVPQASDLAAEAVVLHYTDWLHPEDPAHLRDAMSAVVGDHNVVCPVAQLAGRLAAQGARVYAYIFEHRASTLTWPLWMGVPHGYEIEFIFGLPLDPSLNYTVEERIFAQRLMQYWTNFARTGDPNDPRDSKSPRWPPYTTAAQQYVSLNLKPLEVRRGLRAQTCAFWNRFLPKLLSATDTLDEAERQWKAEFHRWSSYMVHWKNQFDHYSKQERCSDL
Description: Inhibition of Fischer 344 rat brain acetylcholine esterase at 0.6 mM. The procedure, abridged:
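Brains from untreated rats homogenised (20 mg/mL) in 0.1 M phosphate buffer, pH 8, as the enzyme source. Acetylthiocholine is the substrate. Activity is read colorimetrically as thiocholine reacting with dithio-bisnitrobenzoic acid and followed as a time course. Percent inhibition is taken at the end of the incubation period.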

The next assay has as its system Liver microsomes. Put plainly: Inhibition of Fe(2+)/ascorbate-induced lipid peroxidation in Fischer 344 rat hepatic microsomal membranes. It counts as functional. The following applies: Microsome.
The subject of assay [4] is Mus musculus. Put plainly: Anti-inflammatory activity against of FCA-induced odema in BALB/c mouse assessed as oedema inhibition at 0.15 mmol/kg, ip. It counts as functional. The method in brief:
as §1

Assay [5] relates to Mus musculus. Put plainly: Increase of oedema in BALB/c mouse with FCA-induced inflammation at 0.15 mmol/kg, ip. It is filed as functional. The procedure, abridged: as §1
The target in assay [6] is T2, Seed linoleate 13S-lipoxygenase-1 (Glycine max) (UniProt P08170).
T2 sequence (whole entry): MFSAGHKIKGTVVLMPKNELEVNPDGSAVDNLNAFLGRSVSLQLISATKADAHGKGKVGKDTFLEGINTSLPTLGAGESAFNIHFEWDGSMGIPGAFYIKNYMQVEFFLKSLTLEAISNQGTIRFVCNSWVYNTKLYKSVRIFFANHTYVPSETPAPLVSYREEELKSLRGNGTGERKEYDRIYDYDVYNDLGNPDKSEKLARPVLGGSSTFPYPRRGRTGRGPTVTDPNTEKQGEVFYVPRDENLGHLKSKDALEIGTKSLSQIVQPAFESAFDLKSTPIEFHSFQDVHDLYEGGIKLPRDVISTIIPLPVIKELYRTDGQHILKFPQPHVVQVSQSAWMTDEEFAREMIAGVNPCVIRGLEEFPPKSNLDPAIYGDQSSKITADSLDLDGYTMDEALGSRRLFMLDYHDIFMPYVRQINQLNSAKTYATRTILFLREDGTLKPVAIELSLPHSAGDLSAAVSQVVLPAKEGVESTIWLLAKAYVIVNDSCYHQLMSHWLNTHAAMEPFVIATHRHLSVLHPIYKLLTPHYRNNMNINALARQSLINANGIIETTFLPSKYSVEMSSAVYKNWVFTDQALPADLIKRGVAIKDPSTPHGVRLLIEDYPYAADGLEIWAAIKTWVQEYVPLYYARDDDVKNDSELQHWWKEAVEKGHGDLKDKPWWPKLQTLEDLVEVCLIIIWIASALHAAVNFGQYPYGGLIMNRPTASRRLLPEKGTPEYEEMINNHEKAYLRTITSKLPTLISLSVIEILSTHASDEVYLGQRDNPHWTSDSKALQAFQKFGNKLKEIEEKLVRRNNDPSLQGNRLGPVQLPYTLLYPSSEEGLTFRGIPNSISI
Put plainly: Inhibition of soybean lipoxygenase at 0.3 mM. More on the design: Activity: scale not given: the % may be the effect or the level left. The procedure, abridged: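 Soybean lipoxygenase 250 U/mL in Tris buffer pH 9. Compounds in 60% aqueous ethanol at 0.1–0.3 mM. Reaction started with sodium linoleate 0.1 mM and followed for 7 min at 28 °C by 13-hydroperoxylinoleic acid conjugated diene absorbance at 234 nm.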

Assay [7] addresses T3, Seed linoleate 13S-lipoxygenase-1 (Glycine max, UniProt P08170).
T3 sequence (P08170 whole entry): T2 sequence (whole entry)
Put plainly: Inhibition of soybean lipoxygenase after 7 mins.

Assay [8] concerns Rattus norvegicus. Put plainly: Mortality rate in Fischer 344 rat at 1.6 mmol/kg, sc after 4 days. It counts as functional. The procedure, abridged:
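Rats receive the compound subcutaneously at 1.6 mmol/kg once daily for 4 days. Mortality, perforating gastrointestinal ulcers, melena defecation and body weight change are recorded 24 h after the last injection.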

Assay [9] concerns Rattus norvegicus. Description: Gastrointestinal toxicity in Fischer 344 rat assessed as gastrointestinal ulceration at 1.6 mmol/kg, sc after 4 days. It is filed as functional. The method in brief: (§2)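 Rats dosed subcutaneously at 1.6 mmol/kg once daily for 4 days. Perforating gastrointestinal ulcers, melena defecation, body weight change and mortality recorded 24 h after the last injection.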

Assay [10] concerns Rattus norvegicus. Description: Body weight change per 100g in Fischer 344 rat at 1.6 mmol/kg, sc after 4 days. It counts as functional. The method in brief:
as §2

Assay [11] relates to Rattus norvegicus. Put plainly: Total cholesterol level in Fischer 344 rat plasma at 0.3 mmol/kg, ip after 24 hrs. It counts as functional. The procedure, abridged:
(§3)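 Compounds given ip at 0.3 mmol/kg 30 min later. Plasma total cholesterol, LDL-cholesterol and triglycerides measured in mg/dl and expressed as percent reduction against the hyperlipidemic control group. SD, Student's t-test.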

For assay [12], the system named is Rattus norvegicus. Put plainly: LDL level in Fischer 344 rat plasma at 0.3 mmol/kg, ip after 24 hrs. It counts as functional. The method in brief:
as §3

For assay [13], the system named is Rattus norvegicus. Description: Triglyceride level in Fischer 344 rat plasma at 0.3 mmol/kg, ip after 24 hrs. It counts as functional. The method in brief: as §3
Assay [14] deals with Rattus norvegicus. Description: Decrease in total cholesterol in Fischer 344 rat plasma at 0.3 mmol/kg, ip after 24 hrs relative to control. It is filed as functional. More on the design: scale not given: the % may be the effect or the level left. The method in brief:
as §3

The subject of assay [15] is Rattus norvegicus. Put plainly: Decrease in LDL level in Fischer 344 rat plasma at 0.3 mmol/kg, ip after 24 hrs relative to control. More on the design: scale not given: the % may be the effect or the level left. It counts as functional. The procedure, abridged: as §3
Assay [16] deals with Rattus norvegicus. Put plainly: Decrease in triglyceride level in Fischer 344 rat plasma at 0.3 mmol/kg, ip after 24 hrs relative to control. It counts as functional. More on the design: scale not given: the % may be the effect or the level left. The method in brief: as §3

The source made the active and inactive calls. No cut-off for these calls is given here.

Broadly, the inhibition in vivo is the change of the read-out against control, counted positive when it falls. For `CC(C)C(=O)N1CCC[C@@H]1C(=O)OCCCc1cccnc1`, the inhibition in vivo at 300 µmol/kg in the assay on Mus musculus [1] came out at 1%. The compound further came in with an Activity in the assay on Mus musculus [2] of 77%. In addition, the result (in [3]; with Liver microsomes) was inactive.
As usually defined, the inhibition is the drop in the measured response relative to a control, in per cent. In assay [3], `CC(C)Cc1ccc([C@H](C)C(=O)O)cc1` showed an inhibition of 20%. Further, the result in the assay on Liver microsomes was inactive.
Compound `CC(C)Cc1ccc(C(C)C(=O)N2CCCC2C(=O)OCCCc2cccnc2)cc1` (stereo not drawn) came in with an inhibition in [3] of 64%.
On to `CC(C)C(=O)N1CCCC1C(=O)O` (stereo not drawn), for which the outcome with Liver microsomes was inactive.
The term IC50 denotes the concentration that inhibits the measured activity by half. `COc1cc(C)ccc1OC(=O)C1CCCN1C(=O)C(C)c1ccc(CC(C)C)cc1` (stereo not drawn): in the assay on Mus musculus [1], the inhibition in vivo at 300 µmol/kg was 43%. Further, the Activity is 49.6% with Mus musculus [2], 67.9% with Mus musculus [5] and 78% in assay [6]. Besides, the inhibition in vivo at 150 µmol/kg in the assay with Mus musculus [4] stood at 21%. For the same compound, the half-inhibitory concentration (IC50) in assay [7] is 140 µM. The compound also yielded an inhibition in assay [3] of 80%. Further, the result in the assay with Liver microsomes was inactive.
In the case of `CC(C)Cc1ccc(C(C)C(=O)N2CCCC2C(=O)O)cc1` (stereo not drawn), in the assay on Liver microsomes, the result was inactive.
Consider `NCCS` [CYSTEAMINE], for which the Activity was 80% with Rattus norvegicus [8], 40% in the assay with Rattus norvegicus [9] and -7 g in the assay on Rattus norvegicus [10].
Regarding `O=C(O)[C@@H]1CCCN1`, the outcome with Liver microsomes was inactive.
In the case of `COc1cc(C)ccc1OC(=O)[C@H]1CCCN1C(=O)C(C)C`, in the assay with Mus musculus [1], the inhibition in vivo at 300 µmol/kg turned out to be 1%. The same compound had an Activity with Mus musculus [2] of 79.3%. Moreover, the inhibition in assay [6] came out at 42%. Also, the outcome (in [3]; in the assay with Liver microsomes) was inactive.
For `CC(C)Cc1ccc(C(C)C(=O)O)cc1` (stereo not drawn) [IBUPROFEN], in the assay with Mus musculus [1], the inhibition in vivo at 300 µmol/kg was 53%. The Activity in the assay on Mus musculus [2] stood at 44.6%; in the assay with Rattus norvegicus [11], 111 mg/dL; in the assay with Rattus norvegicus [12] it was 38 mg/dL; with Rattus norvegicus [13], 228 mg/dL; in the assay with Rattus norvegicus [8], 50%; in the assay on Rattus norvegicus [9] it was 88%. Further, the Activity with Rattus norvegicus [10] is reported as -13 g; in the assay with Rattus norvegicus [14], 38%; with Rattus norvegicus [15], 32%; with Rattus norvegicus [16], 41%. The same compound yielded an inhibition in [3] of 20%.
